In ChEMBL document CHEMBL5376028, “Discovery of dual-action phenolic 4-arylidene-isoquinolinones with antioxidant and α-glucosidase inhibition activities” (RSC Med Chem, 2024):
Activity calls are given as the source filed them. No cut-off for these calls is given here.

Experiments:
Brain [1] = assay: (§1) Antioxidant activity in Wistar rat brain homogenate assessed as inhibition of FeSO4-induced lipid peroxidation preincubated with compound for 30 mins followed by FeSO4 addition and measured after 1 hrs by TBARS assay; format: functional, tissue-based
How it was run: (§2)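 Whole brains of adult male Wistar rats (200–250 g) were homogenized 1/10 in PBS pH 7.4 and spun at 800 rcf. The supernatant was adjusted to 2.666 mg protein/mL and preincubated with EDTA and compound in DMSO for 30 min at 37 °C. FeSO₄ (final 10 μM) was added for 1 h at 37 °C. TBA/TCA reagent was added, then heating at 80 °C, and A540 was read against a TMP standard curve. Inhibition % was calculated versus the DMSO control; α-tocopherol served as the standard. IC₅₀ came from linear regression, mean ± SEM of three experiments.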

Mus musculus [2] = assay: Anti-hyperglycemic activity in CDI mouse assessed as decrease in blood glucose level at 50 mg/kg preadministered with compound for 30 mins followed by sucrose administration and measured after 30 mins by oral sucrose tolerance test relative to control; format: functional; design: scale not given: the % may be the effect or the level left
How it was run: (§3)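 Sucrose 3 g kg⁻¹ given orally 30 min later. Caudal vein blood glucose measured by glucometer at 0, 0.5, 1, 1.5, 2 and 3 h; % variation of glycemia calculated relative to the 0 h level.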

Brain [3] = assay: as §1, with “peroxidation by measuring TBARS scavenging activity at 100 uM” for “peroxidation”, “absorbance based microplate reader relative to control” for “TBARS assay”; format: functional, tissue-based; design: scale not given: the % may be the effect or the level left; conditions: time 90.0 min; how it was run: as §2
[4] = Antioxidant activity assessed as DPPH radical scavenging activity at 100 uM incubated for 30 mins in dark by absorbance based analysis relative to control; format: functional
How it was run: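 The compound in DMSO was mixed with DPPH in EtOH (final 100 μM). It was incubated 30 min at 37 °C with stirring in the dark, and absorbance was read at 515 nm. Scavenging % = (C − E) × 100/C against the DPPH control.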

[5] = target: T1, Alpha-glucosidase (Saccharomyces cerevisiae S288c) (UniProt P53341+P38158+P07265); assay: Mixed type inhibition of Saccharomyces cerevisiae alpha-glucosidase using p-nitrophenyl-alpha-D-glucopyranoside as substrate at 1 to 2 times of IC50 pre-incubated for 10 mins followed by substrate addition and measured after 15 mins by Lineweaver-Burk plot analysis; format: protein assay; conditions: time 25.0 min
How it was run: (§4)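 The same α-glucosidase protocol was used, with enzyme and inhibitor preincubated 10 min. Reactions were started with PNPG varied from 1 to 23.1 mM at 37 °C, quenched with […] and read at 405 nm. […] Mode was assigned from Lineweaver–Burk plots.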

Alpha-glucosidase = Alpha-glucosidase (Saccharomyces cerevisiae S288c, UniProt P53341+P38158+P07265); assay: Inhibition of Saccharomyces cerevisiae alpha-glucosidase using p-nitrophenyl-alpha-D-glucopyranoside as substrate pre-incubated for 10 mins followed by substrate addition and measured after 15 mins by absorbance based analysis; format: protein assay
Mus musculus [6] = assay: Anti-hyperglycemic activity in CDI mouse assessed as reduction in blood glucose level at 100 mg/kg preadministered with compound for 30 mins followed by sucrose administration and measured upto 3 hrs by oral sucrose tolerance test relative to control; format: functional; design: scale not given: the % may be the effect or the level left; conditions: time < 3.5 hrs; how it was run: as §3
[7] = Antioxidant activity assessed as hydroxyl radical scavenging activity by Electron Paramagnetic Resonance based spectrophotometric analysis; format: functional; conditions: dose 3-106 µM
How it was run: (§5)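 Hydroxyl radicals came from a Fenton reaction: FeSO₄·7H₂O 20 μM (acid water, pH 2.5) plus H₂O₂ 200 μM, with DMPO 6000 μM spin trap in PBS pH 7.4. The compound in acetone was tested at final 106, 60, 10.66 and 3.3 μM. The DMPO–OH quartet was recorded by EPR (9.44 GHz, 8 mW, 0.1 mT modulation, 120 s sweep), and intensity was taken from the second-peak height.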

[8] = Antioxidant activity assessed as reduction in hydroxyl concentration at 10 uM by Electron Paramagnetic Resonance based spectrophotometric analysis relative to control; format: functional; design: scale not given: the % may be the effect or the level left; how it was run: as §5
[9] = Antioxidant activity assessed as hydroxyl radical scavenging activity by measuring fluorescence intensity at 10 uM by Electron Paramagnetic Resonance based spectrophotometric analysis (reference value: 610 a.u.); format: functional
How it was run: (§6)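 Hydroxyl radicals generated by Fenton reaction: FeSO₄·7H₂O 20 μM (in acid water, pH 2.5) plus H₂O₂ 200 μM, with DMPO 6000 μM spin trap in PBS pH 7.4. Compound added in acetone at final 106, 60, 10.66 or 3.3 μM. The DMPO–OH quartet was recorded by EPR as the first derivative in a quartz flat cell, at 9.44 GHz, 8 mW microwave power, 0.1 mT modulation width. Intensity was taken as peak height of the second signal.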

Mus musculus [10] = assay: Anti-hyperglycemic activity in CDI mouse assessed as reduction in blood glucose level preadministered with compound for 30 mins followed by sucrose administration and measured upto 3 hrs by oral sucrose tolerance test; format: functional, organism-based; conditions: dose 50-100 mg/kg, time <= 3.5 hrs; how it was run: as §3
[11] = Antioxidant activity assessed as inhibition of hydroxyl radical at 106 uM by Electron Paramagnetic Resonance based spectrophotometric analysis relative to control; format: functional; how it was run: as §5
[12] = Antioxidant activity assessed as hydroxyl radical scavenging activity by measuring fluorescence intensity at 106 uM by Electron Paramagnetic Resonance based spectrophotometric analysis (reference value: 610 a.u.); format: functional; how it was run: as §6
[13] = Antioxidant activity assessed as hydroxyl radical scavenging activity by measuring fluorescence intensity at 3 uM by Electron Paramagnetic Resonance based spectrophotometric analysis (reference value: 610 a.u.); format: functional; how it was run: as §6
Mus musculus [14] = assay: Anti-hyperglycemic activity in CDI mouse assessed as blood glucose concentration at 50 mg/kg preadministered with compound for 30 mins followed by sucrose administration and measured after 3 hrs by oral sucrose tolerance test relative to control; format: functional; conditions: time 3.5 hrs; how it was run: as §3
[15] = Antioxidant activity assessed as hydroxyl radical scavenging activity by measuring fluorescence intensity at 60 uM by Electron Paramagnetic Resonance based spectrophotometric analysis (reference value: 610 a.u.); format: functional; how it was run: as §6
[16] = target: T1, Alpha-glucosidase (Saccharomyces cerevisiae S288c); assay: Mixed type inhibition of Saccharomyces cerevisiae alpha-glucosidase using p-nitrophenyl-alpha-D-glucopyranoside as substrate at 0.5 to 1 times of IC50 pre-incubated for 10 mins followed by substrate addition and measured after 15 mins by Lineweaver-Burk plot analysis; format: protein assay; conditions: time 25.0 min; how it was run: as §4
COS-7 = assay: Cytotoxicity against African green monkey COS-7 cells at 50 uM; format: toxicity, cell-based; conditions: chlorocebus aethiops, cos-7, 50 µM
Mus musculus [17] = assay: Anti-hyperglycemic activity in CDI mouse assessed as reduction in blood glucose level at 50 mg/kg measured for 7 hrs by oral glucose tolerance test; format: functional, organism-based
Mus musculus [18] = assay: Anti-hyperglycemic activity in CDI mouse assessed as reduction in glucose AUC at 50 mg/kg measured for 7 hrs by oral glucose tolerance test; format: functional, organism-based
[19] = Toxicity in CDI mouse; conditions: in vivo
[20] = target: T1, Alpha-glucosidase (Saccharomyces cerevisiae S288c); assay: Non-competitive inhibition of Saccharomyces cerevisiae alpha-glucosidase using p-nitrophenyl-alpha-D-glucopyranoside as substrate at 1 to 2 times of IC50 pre-incubated for 10 mins followed by substrate addition and measured after 15 mins by Lineweaver-Burk plot analysis; format: protein assay; conditions: time 25.0 min; how it was run: as §4
[21] = Rattus norvegicus, Wistar, Brain

Compound | Activity (Brain [3]) [%] | IC50 (Brain [1]; [21]) [µM] | Activity [4] [%] | IC50 (Alpha-glucosidase) [µM] | further results
VITAMIN E [listing 1 of 2 here] | – | – | – | – | IC50 (Brain [1]): 6.8 µM
COc1cc(/C=C2/C(=O)N(c3ccc(C(C)C)cc3)C(C(=O)NC3CCCCC3)c3ccccc32)ccc1O (stereo not given) | 95.7 | 17.2 | 68 | 14.8 | Activity (Mus musculus [2]; time 60 min, 1 h): 17%; inhibition [5]: Active
COc1cc(/C=C2/C(=O)N(c3ccc(O)cc3)C(C(=O)NC3CCCCC3)c3ccccc32)ccc1O (stereo not given) | 96.4 | 22.7 | 72.2 | 92.8 | –
COc1cc(/C=C2/C(=O)N(c3ccc(F)cc3)C(C(=O)NC3CCCCC3)c3ccccc32)ccc1O (stereo not given) | 90.5 | – | 67.3 | 52.5 | –
COc1cc(/C=C2/C(=O)N(c3ccc(C)cc3)C(C(=O)NC3CCCCC3)c3ccccc32)cc(OC)c1O (stereo not given) | 96.5 | 3.5 | 37.5 | 44.4 | –
CC(C)c1ccc(N2C(=O)/C(=C/c3ccccc3)c3ccccc3C2C(=O)NC(C)(C)C)cc1 (stereo not given) | 6.1 | – | 0 | 50.6 | –
COc1cc(/C=C2/C(=O)N(c3ccc(O)cc3)C(C(=O)NC3CCCCC3)c3ccccc32)cc(OC)c1O (stereo not given) | 98 | 9.8 | 33.1 | > 100 | –
VITAMIN E [listing 2 of 2 here] | 79.1 | – | 87.4 | – | –
COc1cc(/C=C2/C(=O)N(c3ccc(C(C)C)cc3)C(C(=O)NC3CCCCC3)c3ccccc32)cc(OC)c1O (stereo not given) | 97.7 | 1.4 | 35.4 | 33.1 | Activity (Mus musculus [6]): 54%; Activity (Mus musculus [2]; time 60.0 min): Active; Activity [7]: Dose-Dependent Effect; Activity [8]: 25%; Flu intensity [9]: 412 a.u.; Activity (Mus musculus [10]): Dose-Dependent Effect; inhibition [11]: 76%; Flu intensity [12]: 150 a.u.; Flu intensity [13]: 464 a.u.; Activity (Mus musculus [14]): 29%; Flu intensity [15]: 256 a.u.
COc1cc(/C=C2/C(=O)N(c3ccccc3)C(C(=O)NC3CCCCC3)c3ccccc32)ccc1O (stereo not given) | 95.5 | 19.2 | 66.8 | 50.5 | –
COc1cc(/C=C2/C(=O)N(c3ccc(C(F)(F)F)cc3)C(C(=O)NC3CCCCC3)c3ccccc32)cc(OC)c1O (stereo not given) | 99.4 | 1.6 | 89.9 | > 100 | Activity (Mus musculus [2]; time 60.0 min): Active
O=c1c(O)c(-c2ccc(O)c(O)c2)oc2cc(O)cc(O)c12 | 95.7 | – | 97.9 | – | –
COc1cc(/C=C2/C(=O)N(c3ccc(C)cc3)C(C(=O)NC3CCCCC3)c3ccccc32)ccc1O (stereo not given) | 70.7 | – | 72.7 | 30.2 | Activity (Mus musculus [6]): 41%; inhibition [16]: Active; Activity (Mus musculus [2]; time 60.0 min): Active; Activity (COS-7): Non-Toxic; Activity (Mus musculus [17]): inactive; Activity (Mus musculus [18]): inactive; Activity [19]: Non-Toxic; Activity (Mus musculus [10]): Dose-Dependent Effect; Activity (Mus musculus [14]): 20%
COc1ccc2c(c1)/C(=C\c1ccc(O)c(OC)c1)C(=O)N(c1ccc(C(C)C)cc1)C2C(=O)NC(C)(C)C (stereo not given) | 95.4 | 11.3 | 69.2 | 31.5 | –
COc1cc(/C=C2/C(=O)N(c3ccc(C(C)C)cc3)C(C(=O)NC(C)(C)C)c3ccccc32)cc(OC)c1O (stereo not given) | 96.8 | 2.4 | 37.6 | > 100 | –
COc1cc(/C=C2/C(=O)N(c3ccccc3)C(C(=O)NC3CCCCC3)c3ccccc32)cc(OC)c1O (stereo not given) | 97.8 | 4.8 | 40.6 | 60.1 | –
COc1cc(/C=C2/C(=O)N(Cc3ccccc3)C(C(=O)NC3CCCCC3)c3ccccc32)cc(OC)c1O (stereo not given) | 96.8 | 2.2 | 36.2 | 61.3 | –
COc1cc(/C=C2/C(=O)N(Cc3ccccc3)C(C(=O)NC3CCCCC3)c3ccccc32)ccc1O (stereo not given) | 93.1 | – | 77.1 | 50.1 | –
COc1cc(/C=C2/C(=O)N(c3ccc(C(F)(F)F)cc3)C(C(=O)NC3CCCCC3)c3ccccc32)ccc1O (stereo not given) | 64.3 | – | 65.9 | 13.7 | inhibition [20]: Active; Activity (Mus musculus [2]; time 60 min, 1 h): 26%; Activity (COS-7): Non-Toxic; Activity (Mus musculus [17]): inactive; Activity (Mus musculus [18]): inactive; Activity [19]: Non-Toxic
COc1cc(/C=C2/C(=O)N(c3ccc(F)cc3)C(C(=O)NC3CCCCC3)c3ccccc32)cc(OC)c1O (stereo not given) | 96.8 | 2.9 | 36.1 | 57.2 | –
COc1cc(/C=C2/C(=O)N(c3ccc(C(C)C)cc3)C(C(=O)NC(C)(C)C)c3ccccc32)ccc1O (stereo not given) | 92.4 | – | 67.3 | 68 | –
